Assay outcomes deposited in PubChem by The Scripps Research Institute Molecular Screening Center.
Hits are enriched below; roughly 1.4% of the tested compounds scored in any of these assays.
RBBP9 inhibitor = human RBBP9 hydrolase inhibition. O75884. recombinant RBBP9, FP-Rh probe fluorescence polarization. inhibition, % at 7.94 µM. 220,000 tested, 0.2% active. AID 1515;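 active = inhibition above the campaign mean of all tested compounds plus 3 SD, cut at about 14% in these data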;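 note: plate controls were DMSO wells with RBBP9 for no effect and wells lacking RBBP9 protein for full effect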
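System: RBBP9 protein | Quantity: 2.5 µM RBBP9 dispensing solution, before mixing | Reagent: FP-Rh probe, 375 nM dispensing solution | Timing: Enzyme-compound preincubation 30 min, then probe labeling 45 min, 25 °C | Measured by: Fluorescence polarization | Read-out: % inhibition | Replication: One well per compound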
HTRA1 inhibitor = blocks human HTRA1 serine peptidase. inhibition, % at 5.96 µM. recombinant HTRA1, FP-rhodamine activity-based probe, fluorescence polarization. Q92743. 340,000 tested, 0.5% active; in the data active = inhibition above about 36%;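 note: 0% = enzyme with DMSO and 100% = wells lacking enzyme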
SIAE inh = human SIAE inhibition, primary screen. Q9HAT2. SIAE FP-Rh probe binding, fluorescence polarization. inhibition, % at 9.66 µM. 370,000 tested, 0.69% active. AID 1053197;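 active = inhibition above a cutoff: mean of compounds within the control limits plus 3 SD of those, cut at about 17% in these data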;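 note: 0% = plate median of compound wells and 100% = probe without SIAE protein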
mABHD4 FP = inhibits mouse alpha/beta hydrolase domain 4; Q8VD66; purified mABHD4, FP-Rh probe fluorescence polarization; inhibition, % at 8.92 µM; 370,000 tested, 0.54% active;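 active = inhibition exceeding the mean over every tested compound plus 3 SD, cut at about 30% in these data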;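 note: 0% = plate median of compound wells and 100% = S159A mutant with DMSO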
Target sequence (Q8VD66 whole entry, looked up, the tested form may be a part): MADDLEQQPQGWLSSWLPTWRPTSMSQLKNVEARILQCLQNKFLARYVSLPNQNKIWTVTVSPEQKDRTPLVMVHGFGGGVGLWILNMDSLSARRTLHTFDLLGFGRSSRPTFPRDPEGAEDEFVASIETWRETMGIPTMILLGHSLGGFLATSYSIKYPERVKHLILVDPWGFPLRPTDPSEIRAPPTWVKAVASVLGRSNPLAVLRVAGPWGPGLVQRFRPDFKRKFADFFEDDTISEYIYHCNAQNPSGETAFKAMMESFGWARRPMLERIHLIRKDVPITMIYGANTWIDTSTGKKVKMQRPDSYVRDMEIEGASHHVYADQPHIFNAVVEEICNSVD
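System: mouse ABHD4 enzyme, wild type / Medium: HEPES pH 7.0, NaCl, Pluronic buffer / Reagent: FP-Rh activity-based fluorescent probe / Control set: S159A mutant high control, sample median low control / Detection: fluorescence polarization with parallel and perpendicular emission, 525/598 nm / Schedule: 45 min + 60 min at 25 °C / Compound dosing: 8.92 µM, single dose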
mABHD4 conf = confirmation of mouse ABHD4 inhibitors | purified mABHD4, FP-Rh probe fluorescence polarization | inhibition, % at 8.92 µM | shares compounds with mABHD4 FP | 1,800 tested, 55% active;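 active = mean inhibition across replicates above the hit cutoff set in the primary screen, cut at about 30% in these data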;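 note: 0% = wild-type ABHD4 with DMSO and 100% = catalytically dead S159A mutant with DMSO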
* = called active by the depositor; nt = no result shown; ! = not active in a repeat.

SMILES	RBBP9 inhibitor	HTRA1 inhibitor	SIAE inh	mABHD4 FP	mABHD4 conf
O=C(NCc1ccccc1)C1Nc2ccc(OC(F)(F)F)cc2C2C=CCC12 (configuration not stated)	nt	17	10	12	nt
CC(C)CN(C(=O)CSc1nc2ccccc2o1)c1c(N)n(Cc2ccccc2)c(=O)[nH]c1=O	nt	3	-1	-2	nt
C[C@@H]1C[C@H]2[C@@H](Cc3ccccc3)C(=O)N3[C@H](c4ccccc4)[C@H](C)C[C@H]3[C@@H](Cc3ccccc3)C(=O)N2[C@@H]1c1ccccc1	nt	nt	9	50*	39*
Cc1nc(NC(=O)COc2ccccc2)sc1C(=O)Nc1cccc(Cl)c1	-14	-20	-7	43*	33*
O=C(O)c1ccccc1Nc1cccc(OCc2ccc3ccccc3n2)c1	nt	-3	11	36*	33*
CC1OC(C(C)(C)C)Cc2[nH][nH]c(=O)c21 (configuration not stated)	nt	nt	1	1	nt
COc1cc(/C=C2/C(=O)NN(c3ccc(C)c(Cl)c3)C2=O)cc([N+](=O)[O-])c1O	nt	30	-2	63*	56*
COc1ccc(NC(=S)Nc2ccccc2)cc1	-6	4	10	1	nt
NNc1nc2ccc(F)cc2s1	-4	30	11	42*	26
COc1cc(NC(=O)CSc2ccccc2)c(C(=O)O)cc1OC	-3	1	2	-1	nt
CCCc1ccc(-c2cc(NC(=O)Cc3c[nH]c4ccccc34)ccc2Nc2cccnc2)cc1	nt	nt	11	42*	39*
O=C(COC(=O)C1CC1)NCc1ccccc1Cl	1	0	-3	1	nt
COC(CNC(=O)c1cn(C)c2ccc(S(=O)(=O)N(C)C3CCCCC3)cc2c1=O)OC	nt	2	1	2	nt
COc1ccc(S[C@]2(C(=O)N(C)C)CC(=O)N(C(=O)c3ccccc3)[C@@H]2c2ccc(OC)cc2)cc1	nt	nt	1	-7	nt
CN(C)c1ccc(N=Nc2ccc(S(=O)(=O)O)cc2)c2ccccc12	1	26	0	56*	60*
OC(CCN1CC2CCC(CC2)C1)(Cc1ccccc1)c1ccco1 (configuration not stated)	nt	3	14	37*	18
N=C1S/C(=C\c2ccco2)C(=O)N1c1nccs1	0	17	2	16	nt
CCCCNc1c(-c2ccc(OC)c(SC(C)CC)c2)nc2ccc(C)cn12 (configuration not stated)	nt	-12	12	34*!	38*
CCCCN(C)c1c(C)nc2ccc(C(=O)Nc3cc(-c4ccccc4)ccc3OC)cn12	nt	nt	4	40*	56*
Cc1ccc(C)c(OCC(O)CNC2CCCC2)c1 (configuration not stated)	nt	4	-12	38*	-4
CCCCCCCCn1ccc(=N)cc1	-8	6	-3	2	nt
F[B-](F)(F)COc1ccccc1	nt	-3	3	68*	36*
O=C(CSc1nnc(-c2ccccn2)n1-c1ccc(Cl)cc1)Nc1ccc(S(=O)(=O)Nc2nccs2)cc1	nt	nt	-13	-8	nt
CCOc1ccccc1C(=O)Nc1ccc(C(=O)NCC2COc3ccccc3O2)cc1 (configuration not stated)	nt	nt	2	0	nt
COC(=O)C1=C(O)/C(=C\c2ccc(CNS(=O)(=O)c3ccccc3)o2)N=C1C	2	8	15	32*	15
SMILES	RBBP9 inhibitor	HTRA1 inhibitor	SIAE inh	mABHD4 FP	mABHD4 conf
CCOc1ccccc1Nc1nc(N2CCCC2)nc(N2CCOCC2)n1	nt	1	-3	-2	nt
COc1cccc(C2CC(c3ccc(NS(C)(=O)=O)cc3)=NN2C(=O)c2ccccc2)c1OC (configuration not stated)	-13	-10	6	44*	55*
CC1(C)Oc2ccc(C(=O)NC3CCCC3)cc2NC1=O	nt	nt	-2	-2	nt
Cn1c(=O)n(C)c2cc(CNC(=O)[C@H]3O[C@@H](n4cnc5c(N)ncnc54)[C@H](O)[C@@H]3O)ccc21	nt	nt	6	2	nt
COc1ccc2nc3cc(Cl)ccc3c(Nc3cc(CN4CCCC4)c(O)c(CN4CCCC4)c3)c2n1	nt	nt	15	37*	31*
CC(C)(C)c1ccc(-c2cc(NC(=O)Cc3c[nH]c4ccccc34)ccc2Nc2cccnc2)cc1	nt	nt	11	41*	55*
COC(=O)c1ccc2nc(-c3cccc(Br)c3)c(Cc3cccc(Cl)c3)n2c1	nt	nt	-12	-28	nt
CCOc1ccc(S(=O)(=O)Nc2ncn[nH]2)cc1	nt	11	4	2	nt
